Values joined by “and” are separate entries in the source; they are usually repeats but may differ in a detail not shown here. Equal values may be shown once. The campaign covered roughly 370,000 compounds. About 1,200 (0.32%) were called active. The sample as a whole holds a higher share of actives than the screen did. A number with no mark means an inactive call.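 The calls were made as follows: active = inhibition above the mean of all tested compounds plus 3 SD, set per campaign (cut at about 25% in these data); inactive = the rest.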
Biological target: Tyrosyl-DNA phosphodiesterase 2 (Homo sapiens) (UniProt O95551)
Sequence (O95551 whole entry, looked up): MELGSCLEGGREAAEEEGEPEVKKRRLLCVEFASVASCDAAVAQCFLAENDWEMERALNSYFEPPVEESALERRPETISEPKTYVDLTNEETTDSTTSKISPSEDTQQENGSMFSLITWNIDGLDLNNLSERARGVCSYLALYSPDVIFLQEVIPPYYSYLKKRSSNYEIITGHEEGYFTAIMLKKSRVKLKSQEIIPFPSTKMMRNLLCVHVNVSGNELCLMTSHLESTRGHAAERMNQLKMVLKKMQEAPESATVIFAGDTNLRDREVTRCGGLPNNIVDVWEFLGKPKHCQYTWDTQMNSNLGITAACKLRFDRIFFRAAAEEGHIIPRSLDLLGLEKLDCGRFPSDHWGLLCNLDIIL
Assay: blockers of TDP2 phosphodiesterase activity – biochemical, epi absorbance, recombinant enzyme, primary screen (AID 720702);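 also: 0% = DMSO with enzyme and 100% = buffer with substrate but no TDP2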
Conditions: recombinant TDP2, T5PNP hydrolysis, p-nitrophenol absorbance 415 nm; at 12.8 µM; hits give high values
How it was run: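 System – recombinant human TDP2 · Amount – 120 nM TDP2 per well · Buffer or medium – Mg2+-containing Tris-HCl buffer, pH 7.5 · Reagent – T5PNP substrate, 5 mM · Dosing – 12.8 µM single point, 1% DMSO · Incubation – 2 h at 37 °C · Measured by – epi absorbance · Read-out basis – percent inhibition · Benchmarks – high control without enzyme, low control DMSO plus TDP2 · Repeats – singlicate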

Question: With `COCCN1C=C2C(=O)C(C)(OC(=O)C3CCCC3)C(=O)C=C2C=C1c1ccsc1` (stereo not drawn) as the compound, how does the inhibition read?
Answer: The inhibition was 31.4% (active).

Question: For `CCc1ccc(NC2Nc3cc(C)nn3S2)cc1` (stereo not drawn), which inhibition is on record?
Answer: Its inhibition is -7.9%.

Question: For `COC(=O)C1CN(CCc2ccccc2)CCS(=O)(=O)N1Cc1ccc(F)cc1` (stereo not drawn), which inhibition is on record?
Answer: Its inhibition is -8.99%.

Question: With `Cc1ccc(-n2c(SCC(=O)Nc3ccc(S(=O)(=O)Nc4nccs4)cc3)nnc2-c2ccncc2)cc1` as the compound, how does the inhibition read?
Answer: Its inhibition is -0.21%.

Question: How did the inhibition turn out when `COc1ccc(S(=O)(=O)N2CCOCC2)c(C)c1C` was run?
Answer: Its inhibition is 0.48%.

Question: How did the inhibition turn out when `C=CCN(C)CC#Cc1ccccc1` was run?
Answer: The inhibition was -6.66%.

Question: Which inhibition does the source give for `CCc1ccc(OCC(=O)OC(C)C(=O)NC2CC2)cc1` (stereo not drawn) here?
Answer: The inhibition was -6.8%.

Question: With `Cc1ccc(S(=O)(=O)/N=C2\C=C(NS(=O)(=O)c3ccc(C)cc3)C(=O)c3ccccc32)cc1` as the compound, how does the inhibition read?
Answer: The inhibition was 4.19%.

Question: How did the inhibition turn out when `COc1cccc(Cn2cc(COC(=O)Nc3ccc(F)cc3)nn2)c1` was run?
Answer: Its inhibition is 4.69%.

Question: How did the inhibition turn out when `COc1ccc(C2C(C#N)=C(N)Oc3n[nH]c(C)c32)cc1CN1CCN(c2ccc(F)cc2)CC1` (stereo not drawn) was run?
Answer: The inhibition was 2.94%.

Question: With `C=CCn1c(P(C)(=O)O)nc2ccccc21` as the compound, how does the inhibition read?
Answer: The inhibition was 2.29% and 0.31%.

Question: How did the inhibition turn out when `O=Cc1cn(-c2ccccc2)nc1-c1ccccn1` was run?
Answer: Its inhibition is 31.4% (active).

Question: Which inhibition does the source give for `COc1ccccc1CCNC(=O)C(=O)NCCC1CCCCN1S(=O)(=O)c1cccs1` (stereo not drawn) here?
Answer: Its inhibition is -2.28%.

Question: For `O=C(NC1CCCCC1)N1CCc2[nH]c3ccccc3c2C1`, which inhibition is on record?
Answer: The inhibition was 56.5% (active).

Question: How did the inhibition turn out when `CCOc1ccc(C(c2c(C)[nH][nH]c2=O)c2c(C)[nH][nH]c2=O)cc1OCC` was run?
Answer: Its inhibition is 25.3% (active).

Question: For `Cc1cc(C)c(S(=O)(=O)NN=C2c3ccccc3[C@H]3Cc4csc[n+]4[C@@H]23)c(C)c1`, which inhibition is on record?
Answer: The inhibition was 25.7% (active).

Question: For `CC1(C)OC(=O)C(=CSc2ccc(C(C)(C)C)cc2)C(=O)O1`, which inhibition is on record?
Answer: The inhibition was -0.61%.

Question: For `CC1=C2C(=O)OC(c3ccoc3)C2(C)CCC1` (stereo not drawn), which inhibition is on record?
Answer: The inhibition was -14.5%.

Question: Which inhibition does the source give for `CC(=O)c1ccc(S(=O)(=O)N2CCC3(CC2)OCCO3)cc1` here?
Answer: The inhibition was 25.2% (active).

Question: With `Fc1ccc2nc(COCc3nc4ccc(F)cc4[nH]3)[nH]c2c1` as the compound, how does the inhibition read?
Answer: The inhibition was -1.58%.

Question: How did the inhibition turn out when `CCC(=O)Nc1ccc2nn(-c3ccc(F)cc3)nc2c1` was run?
Answer: The inhibition was -12.3%.

Question: For `CCOC(=O)Cn1c2c(n(-c3ccc(F)cc3)c1=O)C=C(c1ccccc1)[C@@H](C)C(C(=O)N(C)C1CCCCC1)=C2`, which inhibition is on record?
Answer: The inhibition was -5.6%.

Question: For `O=C(Nc1cccc2c1CCCC2)C1CCN(C(=O)NC2CCCCC2)CC1`, which inhibition is on record?
Answer: Its inhibition is 1.74%.

Question: With `Cc1ccc(-c2nc(CS(=O)CC(=O)N3CCN(c4ncccn4)CC3)c(C)o2)cc1` (stereo not drawn) as the compound, how does the inhibition read?
Answer: The inhibition was 0.23%.

Question: Which inhibition does the source give for `COC(=O)c1ccc(C2C(Oc3ccccc3C)C(=O)N2CCc2ccc(OC)c(OC)c2)cc1` (stereo not drawn) here?
Answer: The inhibition was -12.5%.

Question: How did the inhibition turn out when `COP(=O)(O)CNC(=O)OCc1ccccc1` was run?
Answer: The inhibition was -6.21%.

Question: `Cc1ccsc1C(C(=O)NC1CCCCC1)N(C(=O)Cc1cccs1)C1CC1` (stereo not drawn) was tested. Which inhibition did it give?
Answer: Its inhibition is -13.4%.

Question: With `CC(C)c1ccc(S(=O)(=O)N2CCC3(CC2)OCCO3)cc1` as the compound, how does the inhibition read?
Answer: Its inhibition is 3.95%.

Question: `CCOC(=O)c1c(C)oc(C)c(C(=O)OCC)c1=O` was tested. Which inhibition did it give?
Answer: The inhibition was -25%.

Question: Which inhibition does the source give for `N#C/C(C(=S)Nc1ccccc1)=C1/NN=C(N2CCOCC2)N1c1ccccc1` here?
Answer: The inhibition was 10.7%.

Question: `CCCCCc1ccc(-c2ccc(OCC)cc2)nc1` was tested. Which inhibition did it give?
Answer: Its inhibition is -8.17%.

Question: For `O=C(CN1C(=O)CSC1=O)N1CCCC(Nc2ccc(F)cc2)C1` (stereo not drawn), which inhibition is on record?
Answer: Its inhibition is -8.75%.

Question: How did the inhibition turn out when `CC(C)Cn1c(N)c(C(=O)NCc2cccs2)c2nc3ccccc3nc21` was run?
Answer: Its inhibition is 62.4% (active).

Question: How did the inhibition turn out when `O=C(CCl)N(Cc1cccc([N+](=O)[O-])c1)c1cccc(Cl)c1` was run?
Answer: Its inhibition is -6.43%.

Question: `COC1=C[C@H](C(=O)NCCNC(C)=O)[C@H](C)[C@@H](c2ccccc2)CC1=O` was tested. Which inhibition did it give?
Answer: Its inhibition is 6.52%.

Question: `O=C(NCCCc1ccccc1)[C@H](Cc1ccccc1)NC1(C(=O)NCCc2c[nH]c3ccccc23)CCC1` was tested. Which inhibition did it give?
Answer: Its inhibition is 2.05%.

Question: With `COC(=O)C1CN(CCc2ccccc2)CCS(=O)(=O)N1Cc1cccc(Cl)c1` (stereo not drawn) as the compound, how does the inhibition read?
Answer: Its inhibition is 6.91%.

Question: With `CCCn1c2ccccc2c2cnn(CC(=O)NCCCN3CCCCC3CC)c(=O)c21` (stereo not drawn) as the compound, how does the inhibition read?
Answer: Its inhibition is -29.8%.

Question: Which inhibition does the source give for `CCN1C(=O)c2cccc3c(N)ccc1c23` here?
Answer: The inhibition was 30.9% (active).

Question: With `O=C(NCc1ccccc1)[C@H]1CCCN1C(=O)[C@@H]1CCCN1C(=O)c1ccc(Cl)cc1Cl` as the compound, how does the inhibition read?
Answer: The inhibition was -1.81%.

Question: Which inhibition does the source give for `COCCn1nnnc1C(c1cc2ccc(OC)cc2[nH]c1=O)N1CCc2ccccc2C1` (stereo not drawn) here?
Answer: The inhibition was 41.1% (active).

Question: `CCCCNC(=O)C(C)N(CCN(C)C)C(=O)CCCCCN1C(=O)NC(c2ccc(Cl)cc2)C(C(=O)OCc2ccccc2)=C1C` (stereo not drawn) was tested. Which inhibition did it give?
Answer: The inhibition was -0.25%.

Question: How did the inhibition turn out when `O=C(NCc1ccc(Cl)cc1)C(=O)NCC1CCCN1S(=O)(=O)c1cccs1` (stereo not drawn) was run?
Answer: Its inhibition is 6.77%.

Question: With `O=C(Nc1ccccc1F)C1C2C=CC3(O2)C1C(=O)N(c1cccnc1)C3C(=O)NC1CCCCC1` (stereo not drawn) as the compound, how does the inhibition read?
Answer: Its inhibition is -0.47%.

Question: `O=C(CSc1nnc2c(n1)[nH]c1ccccc12)NC1CCCCC1` was tested. Which inhibition did it give?
Answer: The inhibition was -1.87%.

Question: For `Cc1cc(C)nc(SC2CCCCC2NS(=O)(=O)c2ccc(Cl)cc2)n1` (stereo not drawn), which inhibition is on record?
Answer: Its inhibition is 4.56%.

Question: Which inhibition does the source give for `Clc1ccc(-n2c(COc3ccccc3)nnc2SCc2nc3ccccc3[nH]2)cc1` here?
Answer: The inhibition was -3.9%.

Question: How did the inhibition turn out when `Cc1sc2nc(SCC(=O)c3ccc(O)c(O)c3)n(Cc3ccco3)c(=O)c2c1C` was run?
Answer: Its inhibition is -1.34%.

Question: Which inhibition does the source give for `CCN(CC(=O)NCc1cccs1)c1nnnn1-c1ccccc1` here?
Answer: Its inhibition is -4.19%.

Question: Which inhibition does the source give for `COc1cc(NC(=O)COC(=O)c2ccc([N+](=O)[O-])s2)cc(OC)c1OC` here?
Answer: The inhibition was 31.6% (active).

Question: For `CCCS(=O)(=O)NC(=O)C1(C)CCN(C(=O)c2sccc2C)C1` (stereo not drawn), which inhibition is on record?
Answer: Its inhibition is -5.34%.

Question: Which inhibition does the source give for `COc1ccc(CSc2nnc(SCC(=O)Nc3ccccc3C(F)(F)F)s2)cc1` here?
Answer: Its inhibition is -0.45%.

Question: How did the inhibition turn out when `COc1cccc(NC(=O)[C@H](Cc2c[nH]c3ccccc23)NC(=O)[C@@H]2Cc3ccccc3CN2)c1` was run?
Answer: Its inhibition is -6.32%.

Question: For `Oc1c(C=Nc2cccc3nsnc23)ccc2ccccc12`, which inhibition is on record?
Answer: Its inhibition is 59.5% (active).

Question: `O=C(Nc1nccs1)C1CCN(S(=O)(=O)c2ccc(Cl)c(C(F)(F)F)c2)CC1` was tested. Which inhibition did it give?
Answer: Its inhibition is 1.48%.

Question: For `C[C@H](C(=O)N(C)c1ccccc1)[C@@H](O)c1ccc2ccccc2c1`, which inhibition is on record?
Answer: The inhibition was 6.57%.

Question: `CCSc1nnc(SCC(=O)NNC(=O)c2ccccc2F)s1` was tested. Which inhibition did it give?
Answer: Its inhibition is 24.7% (active).

Question: `CCOC(=O)N1CCC(NC(=O)Cc2cn(C)c3ccccc23)CC1` was tested. Which inhibition did it give?
Answer: Its inhibition is -2.66%.
